{"source": "paper PMC3946399", "about": "(Molecular pharmaceutics, 2013)", "key": {"SERCA [1]": {"test_system": "SERCA", "assay": "Evaluation of synergy in SERCA ATPase assay", "format": "biochemical, rabbit"}, "HL60/MX2 cells [2]": {"test_system": "HL60/MX2 cells", "assay": "cells", "format": "cell-based"}, "HL60/MX2 cells [3]": {"test_system": "HL60/MX2 cells", "format": "cell-based", "settings": "ratio of IC50 in HL60 and HL60/MX2"}, "SERCA [4]": {"molecular_target": "SERCA", "settings": "cited from earlier work"}, "SERCA1a": {"molecular_target": "SERCA1a (Oryctolagus cuniculus, UniProt P04191)", "sequence (P04191 1-994 isoform P04191-2)": "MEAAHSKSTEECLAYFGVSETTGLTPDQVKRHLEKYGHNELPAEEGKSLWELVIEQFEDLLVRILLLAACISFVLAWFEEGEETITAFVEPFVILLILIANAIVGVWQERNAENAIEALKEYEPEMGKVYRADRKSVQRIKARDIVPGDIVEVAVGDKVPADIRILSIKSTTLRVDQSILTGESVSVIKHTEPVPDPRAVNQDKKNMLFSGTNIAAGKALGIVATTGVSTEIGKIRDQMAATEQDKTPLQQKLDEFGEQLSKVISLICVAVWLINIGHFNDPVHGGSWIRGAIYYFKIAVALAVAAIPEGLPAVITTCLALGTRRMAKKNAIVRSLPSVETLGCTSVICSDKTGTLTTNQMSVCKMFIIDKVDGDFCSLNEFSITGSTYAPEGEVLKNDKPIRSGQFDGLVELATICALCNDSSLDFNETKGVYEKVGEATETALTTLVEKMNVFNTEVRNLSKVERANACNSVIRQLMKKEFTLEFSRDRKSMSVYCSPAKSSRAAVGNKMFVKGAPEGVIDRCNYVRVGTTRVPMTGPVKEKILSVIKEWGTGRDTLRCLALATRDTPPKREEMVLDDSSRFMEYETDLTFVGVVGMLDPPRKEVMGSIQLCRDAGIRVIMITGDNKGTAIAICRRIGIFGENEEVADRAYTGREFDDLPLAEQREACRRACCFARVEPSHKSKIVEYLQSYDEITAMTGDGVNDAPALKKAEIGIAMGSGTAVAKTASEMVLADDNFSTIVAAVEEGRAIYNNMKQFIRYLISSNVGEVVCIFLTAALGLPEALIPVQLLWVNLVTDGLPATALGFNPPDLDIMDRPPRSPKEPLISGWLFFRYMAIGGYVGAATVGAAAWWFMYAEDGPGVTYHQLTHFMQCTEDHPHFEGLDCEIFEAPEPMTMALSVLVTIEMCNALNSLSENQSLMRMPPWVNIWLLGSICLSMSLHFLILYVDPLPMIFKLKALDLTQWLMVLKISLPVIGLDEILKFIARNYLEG", "format": "biochemical, rabbit", "settings": "for pKATP(reg) / pKATP(cat): pCa 5.4; for pKATP(reg): control 3.30 ± 0.08; for pKATP(cat): control 4.99 ± 0.07", "summary_of_the_method": "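Ca2+-dependent ATPase activity was measured in light SR vesicles from fast-twitch skeletal muscle of New Zealand white rabbits, using an NADH-linked coupled assay. Buffer was 5 mM MgCl2, 100 mM KCl, 1 mM EGTA (free Ca2+ set by EGTA buffering), 0.4 mM NADH, 10 IU/mL LDH, 10 IU/mL PK, 7 ug/mL A23187, 50 mM MOPS pH 7.0. Compounds were added in 1% DMSO final. Runs were at 37 °C in duplicate or triplicate, and rates were taken from A340 decay.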"}, "[5]": {"settings": "in combination with (−)-CXL017 at fixed molar ratio, CI<0.9 synergy"}}, "note": "Read-outs that look alike come from different tables or passages of the source."}
{"compound": "CCOC(=O)CC1C(C(=O)OCC)=C(N)Oc2ccc(-c3cc(OC)cc(OC)c3)cc21", "note": "(single isomer, unassigned; (-)) [(−)-CXL017]", "values": [{"measurement": "combination index (CI)", "setting": "SERCA [1]; (−)-CXL017 with each of the known SERCA inhibitors (TG, CPA, BHQ)", "result": "< 0.9"}, {"measurement": "cell viability", "setting": "HL60/MX2 cells [2]; 6.25 µM", "result": 47, "unit": "%"}]}
{"compound": "CC(C)(C)c1cc(O)c(C(C)(C)C)cc1O", "note": "[BHQ, 2,5-di-tert-butylhydroquinone]", "values": [{"measurement": "combination index (CI)", "setting": "SERCA [1]; [5]", "result": "0.15–0.25"}, {"measurement": "selectivity for resistant cell line (HL60/MX2 over HL60)", "setting": "HL60/MX2 cells [3]", "result": 7.7, "unit": "fold"}, {"measurement": "dissociation constant", "setting": "SERCA [4]", "result": "submicromolar"}]}
{"compound": "CC(=O)C1=C(O)[C@@H]2[C@H]3c4c[nH]c5cccc(c45)C[C@H]3C(C)(C)N2C1=O", "note": "[CPA, cyclopiazonic acid]", "values": [{"measurement": "combination index (CI)", "setting": "SERCA [1]; [5]", "result": "0.35–0.45"}, {"measurement": "selectivity for resistant cell line (HL60/MX2 over HL60)", "setting": "HL60/MX2 cells [3]", "result": 17, "unit": "fold"}, {"measurement": "dissociation constant", "setting": "SERCA [4]", "result": "submicromolar"}]}
{"compound": "CCOC(=O)CC1C(C(=O)OCC)=C(N)Oc2ccc(-c3cc(OC)cc(OC)c3)cc21", "note": "(stereo not shown) [CXL017, Ethyl 2-amino-6-(3,5-dimethoxyphenyl)-4-(2-ethoxy-2-oxoethyl)-4H-chromene-3-carboxylate]", "values": [{"measurement": "IC50", "setting": "SERCA1a", "result": "25 ± 1", "unit": "µM"}, {"measurement": "pKATP(reg)", "setting": "SERCA1a; 10 μM CXL017, varied ATP", "result": "2.96 ± 0.07"}, {"measurement": "pKATP(cat)", "setting": "SERCA1a; 10 μM CXL017, varied ATP", "result": "3.92 ± 0.02"}, {"measurement": "pKATP(reg)", "setting": "SERCA1a; 30 μM CXL017, varied ATP", "result": "2.6 ± 0.1"}, {"measurement": "pKATP(cat)", "setting": "SERCA1a; 30 μM CXL017, varied ATP", "result": "3.99 ± 0.02"}, {"measurement": "effect on apparent Ca2+ affinity (pKCa)", "setting": "SERCA1a; 10 or 30 μM CXL017", "result": "no significant effect"}, {"measurement": "change in Vmax at catalytic and regulatory ATP sites", "setting": "SERCA1a; 10 or 30 μM CXL017, varied ATP, two-site model", "result": "no significant change"}]}
{"compound": "C/C=C(/C)C(=O)O[C@H]1C(C)=C2[C@H]([C@@H]1OC(=O)CCCCCCC)[C@@](C)(OC(C)=O)C[C@H](OC(=O)CCC)[C@@]1(O)[C@H]2OC(=O)[C@@]1(C)O", "note": "[TG, thapsigargin]", "values": [{"measurement": "combination index (CI)", "setting": "SERCA [1]; [5]", "result": "0.4–0.65"}, {"measurement": "selectivity for resistant cell line (HL60/MX2 over HL60)", "setting": "HL60/MX2 cells [3]", "result": 400, "unit": "fold"}, {"measurement": "viability at 0.009375 µM", "setting": "HL60/MX2 cells [2]; Homo sapiens, HL60/MX2, read-out: cell viability", "result": 43, "unit": "%"}, {"measurement": "dissociation constant", "setting": "SERCA [4]", "result": "submicromolar"}]}
